Data published in ChEMBL document CHEMBL2150978, “Phosphorodiamidates as a promising new phosphate prodrug motif for antiviral drug discovery: application to anti-HCV agents” (J Med Chem, 2011).

What was measured:
Liver [1] = experiment: Cmax in Sprague-Dawley rat liver assessed as 2'-C-methyl guanosine triphosphate level at 10 mg/kg, po up to 24 hrs by LC-MS/Ms analysis; type: ADME, organism-based; set-up: dose 10 mg/kg, route oral; conditions: in vivo
Outline: (§1)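 Male Sprague-Dawley rats dosed orally by gavage at 10 mg/kg in 95% Capmul MCM/5% Tween 80. Livers collected terminally at eight time points up to 24 h and snap-frozen in liquid nitrogen. Liver 2′-C-methylguanosine triphosphate quantified by LC-MS/MS, linear over 100−4000 ng per gram of tissue (r² ≥ 0.99, ≥85% accuracy, ≤2% CV).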

[2] = Cytotoxicity against human HuH7 cells after 3 days; type: cell-based, Huh-7
Outline: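 Huh7 replicon cells seeded at 2 × 10⁴ per well one day before dosing. Four-fold serial dilutions in growth medium, no-drug controls on each plate. Incubated 3 days at 37 °C, 5% CO₂. Viability read by CellTiter-Glo luminescence after 20 min with reagent.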

Liver [3] = experiment: Clast in Sprague-Dawley rat liver assessed as 2'-C-methyl guanosine triphosphate level at 10 mg/kg, po up to 24 hrs by LC-MS/Ms analysis; type: ADME, organism-based; set-up: dose 10 mg/kg, route oral; conditions: in vivo; outline: as §1
Liver [4] = experiment: Tmax in Sprague-Dawley rat liver assessed as 2'-C-methyl guanosine triphosphate level at 10 mg/kg, po up to 24 hrs by LC-MS/Ms analysis; type: ADME, organism-based; set-up: dose 10 mg/kg, route oral; conditions: in vivo; outline: as §1
Liver [5] = experiment: AUC (0 to t) in Sprague-Dawley rat liver assessed as 2'-C-methyl guanosine triphosphate level at 10 mg/kg, po up to 24 hrs by LC-MS/Ms analysis; type: ADME, organism-based; set-up: dose 10 mg/kg, route oral; conditions: in vivo; outline: as §1
Hepatitis C virus = experiment: Antiviral activity against Hepatitis C virus subtype 1b Con1 infected in human Huh7 cells assessed as inhibition of HCV replicon-encoded Renilla luciferase reporter activity after 72 hrs by HCV replicon assay; type: functional, organism-based, Hepacivirus hominis; conditions: Con1, Huh-7, 72 h
Outline: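 Huh7 cells stably carrying a bicistronic subgenomic genotype 1b (Con1) replicon with Renilla luciferase reporter, seeded at 2 × 10⁴ cells/well the day before. Four-fold serial dilutions in growth medium, no-drug controls on each plate; 3 days at 37 °C, 5% CO₂. Luciferase reagent 20 min, then luminescence (RLU) read; EC₅₀ derived.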

`CCCCOC(=O)[C@H](C)NP(=O)(N[C@@H](C)C(=O)OCCCC)OC[C@H]1O[C@@H](n2cnc3c(OC)nc(N)nc32)[C@](C)(O)[C@@H]1O` (mixture of isomers) showed a Cmax (Liver [1]) of 1553.3 ng/g, a CC50 at 72 h [2] greater than 100000 nM and a Clast (Liver [3]) of 719.7 ng/g. The Tmax (Liver [4]) was 8 h, the AUCt (Liver [5]) was 27671 ng·h/g and the EC50 (Hepatitis C virus) was 70 nM. It also gave an EC90 (Hepatitis C virus) of 230 nM.

In the case of `CCCCCOC(=O)[C@H](C)NP(=O)(N[C@@H](C)C(=O)OCCCCC)OC[C@H]1O[C@@H](n2cnc3c(OC)nc(N)nc32)[C@](C)(O)[C@@H]1O` (mixture of isomers), the Cmax (Liver [1]) is reported as 1042.3 ng/g, the CC50 at 72 h [2] is reported as 65000 nM and the Clast (Liver [3]) is reported as 506 ng/g. For the same compound, the Tmax (Liver [4]) was 8 h, the AUCt (Liver [5]) was 18600 ng·h/g and the EC50 (Hepatitis C virus) was 30 nM. For the same compound, the EC90 (Hepatitis C virus) was 110 nM.

In the case of `COc1nc(N)nc2c1ncn2[C@@H]1O[C@H](COP(=O)(NC2CC2)N[C@@H](C)C(=O)OCC(C)(C)C)[C@@H](O)[C@@]1(C)O` (mixture of isomers), the CC50 at 72 h [2] is reported as greater than 100000 nM, the EC50 (Hepatitis C virus) is reported as 870 nM and the EC90 (Hepatitis C virus) is reported as 4700 nM.

`COc1nc(N)nc2c1ncn2[C@@H]1O[C@H](COP(=O)(NCc2ccccc2)N[C@@H](C)C(=O)OCC(C)(C)C)[C@@H](O)[C@@]1(C)O` (mixture of isomers) showed a CC50 at 72 h [2] greater than 100000 nM, an EC50 (Hepatitis C virus) of 430 nM and an EC90 (Hepatitis C virus) of 1900 nM.

`COc1nc(N)nc2c1ncn2[C@@H]1O[C@H](COP(=O)(Nc2ccccc2)N[C@@H](C)C(=O)OCC(C)(C)C)[C@@H](O)[C@@]1(C)O` (mixture of isomers) showed a CC50 at 72 h [2] greater than 100000 nM, an EC50 (Hepatitis C virus) of 270 nM and an EC90 (Hepatitis C virus) of 820 nM.

In the case of `COc1nc(N)nc2c1ncn2[C@@H]1O[C@H](COP(=O)(Nc2cccc3ccccc23)N[C@@H](C)C(=O)OCC(C)(C)C)[C@@H](O)[C@@]1(C)O` (mixture of isomers), the CC50 at 72 h [2] is reported as greater than 100000 nM, the EC50 (Hepatitis C virus) is reported as 130 nM and the EC90 (Hepatitis C virus) is reported as 560 nM.

Work on `CCN(CC)P(=O)(N[C@@H](C)C(=O)OCC(C)(C)C)OC[C@H]1O[C@@H](n2cnc3c(OC)nc(N)nc32)[C@](C)(O)[C@@H]1O` (mixture of isomers) yielded a CC50 at 72 h [2] greater than 100000 nM, an EC50 (Hepatitis C virus) of 3700 nM and an EC90 (Hepatitis C virus) greater than 10000 nM.

Compound `COc1nc(N)nc2c1ncn2[C@@H]1O[C@H](COP(=O)(N[C@@H](C)C(=O)OCC(C)(C)C)N2CCCC2)[C@@H](O)[C@@]1(C)O` (mixture of isomers) has a CC50 at 72 h [2] greater than 100000 nM, an EC50 (Hepatitis C virus) of 870 nM and an EC90 (Hepatitis C virus) of 4000 nM.

In the case of `CCOc1nc(N)nc2c1ncn2[C@@H]1O[C@H](COP(=O)(N[C@@H](C)C(=O)OC2CCCCC2)N[C@@H](C)C(=O)OC2CCCCC2)[C@@H](O)[C@@]1(C)O` (mixture of isomers), the CC50 at 72 h [2] is reported as 69000 nM, the EC50 (Hepatitis C virus) is reported as 50 nM and the EC90 (Hepatitis C virus) is reported as 150 nM.

`CCOc1nc(N)nc2c1ncn2[C@@H]1O[C@H](COP(=O)(N[C@@H](C)C(=O)OCc2ccccc2)N[C@@H](C)C(=O)OCc2ccccc2)[C@@H](O)[C@@]1(C)O` (mixture of isomers) gave a CC50 at 72 h [2] of 62000 nM, an EC50 (Hepatitis C virus) of 290 nM and an EC90 (Hepatitis C virus) of 1000 nM.

Compound `CCOc1nc(N)nc2c1ncn2[C@@H]1O[C@H](COP(=O)(N[C@@H](C)C(=O)OCC(C)(C)C)N[C@@H](C)C(=O)OCC(C)(C)C)[C@@H](O)[C@@]1(C)O` (mixture of isomers) has a CC50 at 72 h [2] of 72000 nM, an EC50 (Hepatitis C virus) of 40 nM and an EC90 (Hepatitis C virus) of 110 nM.

Compound `C[C@@]1(O)[C@H](O)[C@@H](CO)O[C@H]1n1cnc2c(=O)[nH]c(N)nc21` [2'-B-METHYL-GUANOSINE] has a CC50 at 72 h [2] greater than 100000 nM, an EC50 (Hepatitis C virus) of 2200 nM and an EC90 (Hepatitis C virus) of 8300 nM.

In the case of `COc1nc(N)nc2c1ncn2[C@@H]1O[C@H](CO)[C@@H](O)[C@@]1(C)O` [BETA-2'-C-METHYL-6-O-METHYL GUANOSINE], the CC50 at 72 h [2] is reported as greater than 100000 nM, the EC50 (Hepatitis C virus) is reported as 4400 nM and the EC90 (Hepatitis C virus) is reported as 19400 nM.

`COc1nc(N)nc2c1ncn2[C@@H]1O[C@H](COP(=O)(N[C@@H](C)C(=O)OCC(C)(C)C)Oc2cccc3ccccc23)[C@@H](O)[C@@]1(C)O` (stereo partly specified) [BMS-986094] showed a Cmax (Liver [1]) of 1446.7 ng/g, a Clast (Liver [3]) of 983.3 ng/g and a Tmax (Liver [4]) of 8 h. The AUCt (Liver [5]) was 24557 ng·h/g.
